Measured values taken from ChEMBL document CHEMBL4765348, “Discovery of the first Mycobacterium tuberculosis MabA (FabG1) inhibitors through a fragment-based screening” (Eur J Med Chem, 2020).
Active and inactive are the calls of the source. The rule behind the calls is not given here.

Assays:
[1] = (§1) Inhibition of Mycobacterium tuberculosis His6-tagged MabA expressed in Escherichia coli BL21 (DE3) assessed as reduction in HBCoA formation using AcAcCoA as substrate preincubated for 30 mins followed by substrate and 100 uM NADPH addition and measured after 15 mins by LC-MS/MS analysis
[2] = system: Mycobacterium tuberculosis; test: as §1, with “formation at 1 mM” for “formation”, “for 10 to” for “for”, “and” for “and 100 uM”, “analysis relative to control” for “analysis”; settings: time 10-45 min
In short: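 Single-point screen of His6-MabA purified by Ni2+-affinity. Compound at 1 mM was preincubated 10 or 30 min at 23 °C with 400 nM enzyme in 100 mM Hepes pH 7. Reaction ran 15 min with 50 µM AcAcCoA and 50 µM NADPH in 1% DMSO, then was stopped with 1% TFA containing 5 µM butyryl-CoA internal standard. HBCoA/BCoA was measured by LC-MS/MS MRM. % inhibition was taken relative to DMSO and 200 µM INH-NADP adduct controls.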

[3] = system: Mycobacterium tuberculosis; test: Binding affinity to Mycobacterium tuberculosis His6-tagged MabA expressed in Escherichia coli BL21 (DE3) at 100 uM by 19FNMR analysis
[4] = system: Mycobacterium tuberculosis; test: Inhibition of Mycobacterium tuberculosis His6-tagged MabA expressed in Escherichia coli BL21 (DE3) assessed as reduction in HBCoA formation up to 100 uM using AcAcCoA as substrate preincubated for 10 to 30 mins followed by substrate and NADPH addition and measured after 15 mins by LC-MS/MS analysis; settings: dose microM <=100, time 10-45 min
[5] = system: Mycobacterium tuberculosis; test: Antimycobacterial activity against GFP-tagged Mycobacterium tuberculosis H37Rv assessed as inhibition of microbial growth incubated for 5 days by fluorescence assay; assay type: functional; settings: 120 h
In short: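 M. tuberculosis H37Rv expressing GFP, grown in 7H9 with 0.2% glycerol and 0.05% Tween80, diluted to OD600 0.02. Ten 3-fold dilutions from 300 μM to 15 nM, 0.3% DMSO. Incubated 5 days at 37 °C, fluorescence read at Ex/Em 485/535 nm. Two independent replicates. Rifampicin, isoniazid and ethionamide served as positive controls.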

[6] = system: Mycobacterium tuberculosis; test: Antimycobacterial activity against Mycobacterium tuberculosis H37Ra assessed as inhibition of microbial growth incubated for 4 weeks in culture medium at pH 6.8; assay type: functional; settings: 672 h
[7] = system: Mycobacterium tuberculosis; test: Non-competitive inhibition of Mycobacterium tuberculosis MabA expressed in Escherichia coli BL21 (DE3) assessed as reduction in HBCoA formation using AcAcCoA as substrate preincubated for 30 mins followed by substrate and 50 to 500 uM NADPH addition and measured after 15 mins by LC-MS/MS analysis; settings: time 45.0 min
In short: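 Dose-response MabA assay (400 nM enzyme, 50 μM AcAcCoA, 30 min preincubation at 22 °C, 15 min reaction, LC-MS/MS HBCoA/BCoA) run at NADPH 50 and 500 μM. Test compound was tested at 8 points, 3-fold from 1 mM to 0.46 μM. INH-NADP adduct was tested from 200 μM to 0.09 μM. IC50s were compared between NADPH levels.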

[8] = Solubility of compound in PBS buffer at pH 7.4 incubated for 24 hrs under shaking conditions by LC-MS/MS analysis; assay type: physicochemical
In short: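 10 mM DMSO stock diluted 1:50 into PBS pH 7.4 or MeOH, in triplicate. Shaken 24 h at room temperature, centrifuged and filtered through 0.45 μm, then diluted in MeOH for LC-MS/MS MRM. Solubility is the PBS/MeOH signal-area ratio.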

[9] = Lipophilicity, logD of compound in octanol and PBS buffer at pH 7.4 incubated for 2 hrs under shaking condition by LC-MS/MS analysis; assay type: physicochemical
In short: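 10 mM DMSO stock diluted 1:50 into 1/1 octanol/PBS pH 7.4, shaken 2 h at room temperature. Each phase was diluted in MeOH and quantified by LC-MS/MS MRM (ES−). LogD is the log of the octanol/PBS concentration ratio. Run in triplicate.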

Row | SMILES | IC50 [1] [µM] | inhibition [2] [%] | other results
1 | CC(C)(C)OC(=O)Nc1ccc(Cl)cc1C(=O)O | > 500 | 77 | 
2 | Cc1ccc(C(=O)Nc2ccc(I)cc2C(=O)O)cc1 | 95 |  | 
3 | O=C(Nc1ccc(I)cc1C(=O)O)c1ccc(C(F)(F)F)cc1 | 69 |  | Activity [3]: Active
4 | O=C(CCCc1ccccc1)Nc1ccc(I)cc1C(=O)O | 186 |  | 
5 | Oc1cc(Cl)ccc1Oc1ccc(Cl)cc1Cl |  |  | inhibition [4]: inactive
6 | O=C(Nc1ccc(I)cc1C(=O)O)c1ccc(OC(F)(F)F)cc1 | 84 |  | Activity [3]: Active
7 | O=C1NC(=S)NC(=O)C1C/C=C/c1ccccc1 | 40 |  | MIC90 [5]: > 300 µM
8 | CC(=O)Oc1ccccc1C(=O)O [ASPIRIN] |  |  | MIC [6]: 33 µg/mL
9 | O=C(O)c1cc(I)ccc1NC(=O)C1Cc2ccccc2C1 | 140 |  | 
10 | COC(=O)c1cc(I)ccc1NC(=O)OC(C)(C)C | > 1000 | 0 | 
11 | CC/C(C)=C1\OC(=O)[C@H](C)[C@H](O)[C@H](Cc2cccnc2)NC(=O)[C@@H](NC(=O)c2ncccc2O)[C@@H](C)OC1=O |  |  | inhibition [4]: inactive
12 | O=C(O)c1cc2sccc2[nH]1 | 185 |  | MIC90 [5]: > 300 µM
13 | CO[C@H]1/C=C/O[C@@]2(C)Oc3c(C)c(O)c4c(O)c(c(/C=N/N5CCN(C)CC5)c(O)c4c3C2=O)NC(=O)/C(C)=C\C=C\[C@H](C)[C@H](O)[C@@H](C)[C@@H](O)[C@@H](C)[C@H](OC(C)=O)[C@@H]1C [RIFAMPIN] |  |  | MIC [5]: 0.004 µg/mL
14 | O=C(Nc1ccc(I)cc1C(=O)O)c1ccc(Cl)nc1 | 147 |  | 
15 | O=C(Cc1ccccc1)Nc1ccc(I)cc1C(=O)O | > 500 |  | 
16 | C/C=C/C=C/C(=O)Nc1c[nH]c(=O)[nH]c1=O | 65 |  | MIC90 [5]: > 300 µM
17 | Cc1cccc(Nc2ccccc2C(=O)O)c1C [MEFENAMIC ACID] |  |  | MIC [6]: 33 µg/mL
18 | O=C(O)c1cc(I)ccc1NC(=O)C1CCc2ccccc2C1 (stereo unspecified) | 109 |  | 
19 | CC(C)(C)OC(=O)Nc1ccc(I)cc1C(=O)O |  | 100 | inhibition [7]: Active; MIC90 [5]: 300 µM
20 | O=C(Nc1ccc(I)cc1C(=O)O)c1ccc(Cl)cc1Cl | 126 |  | 
21 | CC(C)(C)OC(=O)Nc1ccc(-c2ccccc2)cc1C(=O)O | 194 | 100 | 
22 | CC(C)(C)OC(=O)Nc1ccc(Br)cc1C(=O)O | 470 | 95 | 
23 | C=CCOC(=O)Nc1ccc(I)cc1C(=O)O | > 500 | 83 | 

Row | SMILES | IC50 [1] [µM] | inhibition [2] [%] | other results
24 | CC(C)(C)OC(=O)Nc1cc2ccccc2cc1C(=O)O | 310 | 100 | 
25 | O=C(O)c1ccccc1O [SALICYLIC ACID] |  |  | MIC [6]: 33 µg/mL
26 | O=C(O)c1ccccc1 [BENZOIC ACID] |  |  | MIC [6]: 33 µg/mL
27 | O=C(O)c1cc(I)ccc1NC(=O)C1CC1 | > 500 |  | 
28 | CC1(C#CC(=O)O)CC1(Cl)Cl (stereo unspecified) | 25 |  | MIC90 [5]: > 300 µM
29 | O=C(Nc1ccc(I)cc1C(=O)O)c1ccc(Cl)cc1 | 53 |  | 
30 | O=C(Nc1ccc(I)cc1C(=O)O)c1ccncc1 | > 400 |  | 
31 | NNC(=O)c1ccncc1 [ISONIAZID] |  |  | MIC [5]: 0.125 µg/mL
32 | O=C1Nc2ccc(Br)cc2C1=O | 72 |  | MIC90 [5]: > 300 µM
33 | COc1ccc(NC(=O)OC(C)(C)C)c(C(=O)O)c1 | > 1000 | 31 | 
34 | CC(C)(C)OC(=O)Nc1ccccc1C(=O)O | > 1000 | 31 | 
35 | O=C(Nc1ccc(I)cc1C(=O)O)c1ccc(Cl)c(C(F)(F)F)c1 | 59 |  | Activity [3]: Active
36 | CC(C)(C)OC(=O)Nc1ccc(F)cc1C(=O)O | 470 | 38 | 
37 | CC(C)(C)OC(=O)Nc1ccc(Oc2ccccc2)cc1C(=O)O | 243 | 100 | 
38 | O=C(Nc1ccc(I)cc1C(=O)O)c1cccc(Cl)c1 | 70 |  | 
39 | CCc1cc(C(N)=S)ccn1 [ETHIONAMIDE] |  |  | MIC [5]: 2 µg/mL
40 | O=C(Nc1ccc(I)cc1C(=O)O)c1ccccc1 | 145 |  | 
41 | CN(C(=O)OC(C)(C)C)c1ccc(I)cc1C(=O)O | 1000 | 50 | 
42 | CC(C)COC(=O)Nc1ccc(I)cc1C(=O)O | 310 | 100 | 
43 | O=C(Nc1ccc(I)cc1C(=O)O)OCc1ccccc1 | 92 | 100 | 
44 | O=C(CCc1ccccc1)Nc1ccc(I)cc1C(=O)O | 295 |  | 
45 | O=C(Nc1ccc(I)cc1C(=O)O)c1ccc(Cl)c(Cl)c1 | 38 |  | solubility thermodynamic at 24 h [8]: > 200 µM; logD at 2 h [9]: 3.4; MIC90 [5]: 300 µM
